# The list is not random: actives were taken first. Their share in the collection is about 3.5%.
# RGS4 inh: RGS4 inhibitors, primary screen, cell-based, HEK293 M3R inducible RGS4, calcium flux; Regulator of G-protein signaling 4 (Homo sapiens), P49798; Fluo-4 calcium flux; stronger effect = higher value; triggered by carbachol at its EC20; B-score at 10 µM; 310,000 compounds, 0.45% hits; AID 463165, 2010;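 active means B-score, a plate-corrected calcium signal, over three deviations above library mean, with baseline fluorescence within five deviations of library mean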;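 further: RGS4 expression induced by doxycycline in cells with stable M3 receptor; B-score is computed from the integrated fluorescence ratio over baseline after carbachol; higher B-score means a larger calcium signal and so more RGS4 inhibition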
# Target sequence (P49798 whole entry, looked up): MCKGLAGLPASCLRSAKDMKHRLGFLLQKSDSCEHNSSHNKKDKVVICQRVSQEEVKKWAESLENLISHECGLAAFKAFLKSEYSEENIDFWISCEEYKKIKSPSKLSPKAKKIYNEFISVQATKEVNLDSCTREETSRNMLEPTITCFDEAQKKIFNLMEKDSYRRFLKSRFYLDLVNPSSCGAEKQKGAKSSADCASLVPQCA
# MrgX1 PAM: positive allosteric modulators of MrgX1, primary screen, HEK293 cells, Fluo-4 calcium flux. FDSS; stronger effect = higher value. B-score at 10 µM. 310,000 compounds, 0.63% hits. AID 588675, 2011;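 active means plate-corrected calcium response at least 3 library SD above typical, normal starting fluorescence, not activating the receptor alone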;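 further: compound read alongside a low EC10 to EC30 dose of BAM8-22 agonist; peak minus trough fluorescence over baseline measured at the second addition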
# Target sequence (Q96LB2 whole entry, looked up): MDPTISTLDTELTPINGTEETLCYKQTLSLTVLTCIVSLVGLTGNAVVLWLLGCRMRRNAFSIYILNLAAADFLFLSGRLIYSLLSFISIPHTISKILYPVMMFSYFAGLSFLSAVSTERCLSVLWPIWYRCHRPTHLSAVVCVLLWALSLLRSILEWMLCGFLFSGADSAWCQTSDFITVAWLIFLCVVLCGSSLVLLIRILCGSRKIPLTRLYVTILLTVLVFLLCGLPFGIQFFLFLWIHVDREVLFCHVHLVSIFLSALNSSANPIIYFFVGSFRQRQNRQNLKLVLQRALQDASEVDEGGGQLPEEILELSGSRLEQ
# MrgX1 antag: antagonists of human MrgX1 receptor, primary screen, HEK293 cells, Fluo-4 calcium flux. Mas-related G-protein coupled receptor member X1 (Homo sapiens), Q96LB2. BAM8-22 antagonism; stronger effect = lower value. B-score at 10 µM. 310,000 compounds, 1.3% hits;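 active means calcium-response B-score plate-corrected more than 3 library SD below zero, starting fluorescence within 5 deviations, no agonist response on first addition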;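 further: peak minus trough fluorescence over baseline after final BAM8-22 challenge near maximal dose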
# MrgX1 agonist: agonists of human MrgX1 receptor, primary screen, HEK293 cells, Fluo-4 calcium flux | Fluo-4 calcium fluorescence, agonist mode; stronger effect = higher value | Mas-related G-protein coupled receptor member X1 (Homo sapiens), Q96LB2 | AID 588627, 2011 | B-score at 10 µM | 310,000 compounds, 0.44% hits;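 active means calcium response B-score plate-corrected fluorescence ratio at least 3 library SD, with starting fluorescence B-score inside 5 SD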
#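 Material: MrgX1-expressing HEK293 cells / Dosing: compound as first of three additions / Incubation: overnight seeding, then 1 h dark dye loading / Signal: Fluo-4 NW calcium fluorescence / Evaluation: B-scored fluorescence response ratio / Benchmarks: positive and negative control wells on each plate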
# RGS4 act: RGS4 potentiators or activators, primary screen, cell-based, HEK293 M3R inducible RGS4, calcium flux; 310,000 compounds, 0.92% hits; carbachol calcium flux Fluo4; stronger effect = lower value; B-score at 10 µM;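 active means B-score of the integrated calcium signal more than 4 SD below the library mean, with starting fluorescence not abnormally high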;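 further: negative B-score means reduced calcium response which marks RGS4 activation or potentiation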
#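 System: HEK293 FlpIn-TREx cells, stable M3R, doxycycline-inducible RGS4. Timing: overnight RGS4 induction, 30 min dye load 37 °C, 20 min compound RT. Also added: carbachol, ECmax concentration. Measured by: Fluo4 fluorescence kinetic imaging of calcium. Evaluation: integrated calcium ratio converted to B score.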
# MrgX1 ant reconf: MrgX1 receptor antagonists, duplicate retest, confirmation, HEK293 cells, Fluo-4 calcium flux; shares compounds with MrgX1 antag; BAM8-22 calcium flux; stronger effect = lower value; 2,300 compounds, 19% hits; remaining BAM8-22 calcium response % of control (stronger effect = lower value), % at 10 µM;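 active means remaining agonist calcium response no higher than 100% minus 3 SD of agonist-only control wells, with starting fluorescence near control levels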;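 further: agonist BAM8-22 given at a near maximal EC90 to ECmax level; peak minus minimum fluorescence divided by baseline after agonist addition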
# HEK293 Ca flux: nonspecific calcium signal in parental HEK293, confirmation, counter-screen for MrgX1 antagonist project, parental HEK293 cells, Fluo-4 calcium flux; shares compounds with MrgX1 antag; Fluo-4 calcium fluorescence, FDSS; fluorescence ratio F(max-min)/F0 at 10 µM; 4,000 compounds, 2% hits;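 active means duplicate-averaged calcium fluorescence ratio at least three times the standard deviation of buffer wells, a nonspecific response in parental cells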
# HEK293 Ca counter: calcium response in parental HEK293 cells, primary screen, counter-screen for MrgX1 allosteric activator project, cell-based, Fluo-4 calcium flux, duplicate; shares compounds with MrgX1 antag; Fluo-4 fluorescence ratio; stronger effect = higher value; fluorescence ratio F(max-min)/F0 at 10 µM; 4,000 compounds, 0.4% hits;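 active means calcium fluorescence ratio, averaged over duplicates, at least 3 SD of the buffer-well ratio, meaning a nonspecific response in receptor-free cells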;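 further: untransfected parental HEK293 lacking MrgX1 used as counterscreen for MrgX1 allosteric activators; fluorescence change taken during the second addition on a kinetic imager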
# HEK293 Ca cntr2: calcium response in parental HEK293 cells, primary screen, counter-screen for MrgX1 agonist project, cell-based, Fluo-4 calcium flux, duplicate, agonist mode; shares compounds with MrgX1 antag; 4,000 compounds, 8.7% hits; AID 624115, 2012; Fluo-4 calcium fluorescence (FDSS); stronger effect = higher value; fluorescence ratio F(max-min)/F0 at 10 µM;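 active means calcium fluorescence ratio at least three times the spread of buffer wells, meaning a non-specific response in parental cells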
# Numbers stand for hits; i = inactive; nt = no result shown.
SMILES,RGS4 inh,MrgX1 PAM,MrgX1 antag,MrgX1 agonist,RGS4 act,MrgX1 ant reconf,HEK293 Ca flux,HEK293 Ca counter,HEK293 Ca cntr2
COc1ccc(C(CNC(=O)c2cc(C)on2)N(C)C)cc1 (stereo unspecified),i,i,i,i,i,nt,nt,nt,nt
CCC(C)(C)n1nnnc1C(c1ccccc1)N1CCN(Cc2ccccc2)CC1 (stereo unspecified),i,i,i,i,i,nt,nt,nt,nt
C=CCNC(=O)COC(=O)c1ccc(C)c(NC(=O)c2ccco2)c1,i,i,-7.6,i,i,i,i,i,i
CCN(Cc1cc2cc(C)ccc2[nH]c1=O)C(=O)c1cccc([N+](=O)[O-])c1,i,i,i,i,i,nt,nt,nt,nt
CCC(=O)Nc1ccc(S(=O)(=O)N2CCc3ccccc3C2)cc1,i,i,-7.89,i,i,i,i,i,i
COc1cc(C(=O)NCC2CCCN2S(=O)(=O)c2cccs2)cc(OC)c1OC (stereo unspecified),i,i,-7.7,i,i,i,i,i,i
CCC(=O)N1CCN(c2ccc(NC(=O)c3ccco3)cc2Cl)CC1,i,nt,nt,nt,i,nt,nt,nt,nt
O=C(Nc1ccc(N2CCOCC2)nc1)c1ccccc1Cl,i,i,i,i,i,nt,nt,nt,nt
CS(=O)(=O)N(CCc1ccccc1)CC(=O)NCC1CCCO1 (stereo unspecified),i,i,-6.7,i,i,i,i,i,i
N=c1n(Cc2ccccc2)c2ccccc2n1CC(O)c1ccccc1 (stereo unspecified),i,i,-5.6,i,i,i,i,i,i
COc1ccc(Nc2oc(-c3ccc(OC)cc3)nc2C#N)cc1,i,i,-5.8,i,i,i,i,i,i
Nc1nc(N2CCN(c3ccccc3)CC2)n[nH]1,i,i,-5.7,i,i,i,i,i,i
COCCN1C(=O)/C(=C/c2ccc(N3CCCC3)cc2)SC1=S,i,i,-12,i,i,i,i,i,i
O=C(CSc1c2c(nc3cc(Cl)ccc13)CCCC2)NCCCN1CCOCC1,i,i,i,i,i,nt,nt,nt,nt
Cc1cc(NCCCN2CCOCC2)n2c(nc3ccccc32)c1C#N,i,i,-5.99,i,i,78.3%,i,i,i
COc1ccc2cnn(-c3ccc(OC(F)(F)F)cc3)c(=O)c2c1OC,i,i,i,i,i,nt,nt,nt,nt
COC(=O)c1ccc(NC(=O)C2C3C=CC(O3)C2C(=O)O)cc1 (stereo unspecified),i,i,-8.7,i,i,i,i,i,i
CN1CCN(S(=O)(=O)c2ccc(NC(=O)Cc3cccs3)cc2)CC1,i,i,-4.67,i,i,i,i,i,50.9
Cc1cccc(NS(=O)(=O)c2c(C(=O)N3CCOCC3)c(C)n(C)c2C)c1C,i,i,i,i,i,nt,nt,nt,nt
CCOC(=O)[C@@H]1[C@H]2COc3cc(OC)ccc3[C@@H]2N2C(=O)N(c3ccc(C)cc3)C(=O)[C@@]12C,i,i,i,i,i,nt,nt,nt,nt
O=C(O)C(O)C(O)c1nc2ccccc2[nH]1 (stereo unspecified),i,i,i,i,i,nt,nt,nt,nt
O=C(/C(=N\O)n1cncn1)c1ccc(Cl)cc1Cl,i,i,i,i,i,nt,nt,nt,nt
Cc1oc(C)c(C(=O)O)c1C(=O)O,i,i,i,i,i,nt,nt,nt,nt
CCC(=O)Nc1c(-c2ccccc2)c(=O)c2ccccc2n1C,i,i,i,i,i,nt,nt,nt,nt
COCCN(C(=O)C1CC1)c1nnc(-c2cccc(C)c2)s1,i,i,-5.4,i,i,i,i,i,i
SMILES,RGS4 inh,MrgX1 PAM,MrgX1 antag,MrgX1 agonist,RGS4 act,MrgX1 ant reconf,HEK293 Ca flux,HEK293 Ca counter,HEK293 Ca cntr2
O=C(COc1ccccc1)NC1CCN(Cc2ccccc2)CC1,i,i,i,i,i,nt,nt,nt,nt
O=C(Cc1cccs1)Nc1cccc(-c2nnc(-c3ccco3)o2)c1,i,i,-7.4,i,i,i,i,i,i
Cc1cc(C)c(C(N)=O)c(NC(=O)Nc2ccccc2Cl)n1,i,i,-4.6,i,i,i,i,i,i
COc1ccc(-c2csc(NC(=O)CSc3nc(C)nc4sc(C(=O)O)c(C)c34)n2)cc1,i,i,-6.4,i,i,72%,i,i,i
CCOC(=O)C1CCN(Cc2nnc(-c3ccccc3C)o2)CC1,i,i,i,i,i,nt,nt,nt,nt
COC(=O)c1ccc(NC(=O)[C@H](C)NC(N)=O)cc1,i,i,i,i,i,nt,nt,nt,nt
O=C(NCCc1nc(-c2ccccc2)no1)c1ccco1,i,i,i,i,i,nt,nt,nt,nt
Nc1nnc(SCc2cc3c(cc2Cl)OCO3)s1,i,i,-6.34,i,i,i,i,i,i
Cc1nc(N2CCCCCC2)c2ccccc2n1,i,i,-4.7,i,i,i,i,i,i
N#CCn1cnc2c(oc3ccccc32)c1=O,i,i,i,i,i,nt,nt,nt,nt
CC(=O)N1CCSc2ccc(S(=O)(=O)NCCc3ccc(Cl)cc3)cc21,i,i,-4.96,i,i,i,i,i,i
CCOc1ccc(NC(=O)CCCN2C(=O)C(c3ccccc3)Oc3cccnc32)cc1 (stereo unspecified),i,i,i,i,i,nt,nt,nt,nt
COC(=O)[C@H]1C[C@H](C(=O)O)[C@@H](C)C1(C)C,nt,i,i,i,nt,nt,nt,nt,nt
O=C1C(=O)N(Cc2ccccc2)C(=O)N1CCN1C(=O)c2ccccc2C1=O,i,i,i,i,i,nt,nt,nt,nt
O=C(NCCc1ccccc1)c1cnn2c(C(F)F)cc(C3CC3)nc12,i,i,i,i,i,nt,nt,nt,nt
O=C(CSc1nnc(CNc2ccc(F)cc2)n1CC1CCCO1)N1CCOCC1 (stereo unspecified),i,nt,nt,nt,i,nt,nt,nt,nt
